Activity calls are given as the source filed them. The rule behind the calls is not given here.
What was measured:
[1] = system: HEK293; assay: Effect on APP protein expression in APP expressing HEK cells at 0.5 to 1.5 uM after 48 hrs by Western blotting method; type: functional, cell-based; conditions: Homo sapiens
In short: (§1)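 HEK-APP cells (DMEM, 10% FBS, 2 mM glutamine, 0.2 mg/mL G418) treated with 0, 0.5, 0.75, 1 or 1.5 μM compound for 48 h. Lysates in Tris/NaCl/EDTA/1% Triton buffer immunoblotted for ADAM10, APP and β-actin; conditioned medium blotted for sAPPα. Signal by densitometry, normalized to β-actin, relative to blank control; mean ± SD, three independent experiments.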

[2] = Drug accumulation in cytoplasm of APP expressing HEK cells at 2 uM after 2 hrs by confocal microscopy; type: ADME, cell-based; conditions: human, hek293, 2 h
[3] = Selectivity index, ratio of affinity to Bcl-2 RNA QGRS (unknown origin) to ADAM10 A10-Wt RNA QGRS (unknown origin) by Renilla/firefly dual luciferase reporter assay
[4] = system: HeLa; assay: Binding affinity to ADAM10 5'-UTR mutant RNA QGRS (unknown origin) transfected in human HeLa cells assessed as increase in ADAM10 translation efficiency at 0.5 uM after 24 hrs by Renilla/firefly dual luciferase reporter assay; type: cell-based
In short: (§2)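 HeLa cells transfected with 0.8 μg 5′UTR-Wt or 5′UTR-Mut dual-luciferase plasmid. After 12 h, incubated 24 h with 0, 0.5, 1 or 2.5 μM compound. Renilla luciferase normalized to firefly and expressed relative to the ligand-free control; mean ± SD of three independent experiments, each in triplicate.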

[5] = system: HEK293; assay: Reduction in Abeta40 protein production in APP expressing HEK cells at 1.5 uM after 48 hrs by ELISA method; type: functional, Homo sapiens; design: scale not given: the % may be the effect or the level left
In short: (§3)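 HEK-APP cells treated 48 h with increasing compound concentrations (0.75, 1, 1.5 μM). Secreted Aβ40 in equal amounts of conditioned medium quantified by sandwich ELISA. Values expressed relative to blank control; mean ± SD of three independent experiments.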

[6] = system: HeLa; assay: Binding affinity to VEGF RNA QGRS (unknown origin) transfected in human HeLa cells assessed as increase in ADAM10 translation efficiency at 2.5 uM after 24 hrs by Renilla/firefly dual luciferase reporter assay; type: cell-based
In short: (§4)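 HeLa cells carrying luciferase reporter plasmids with the N-Ras, Bcl-2 or VEGF 5′-UTR quadruplex (or its mutant) treated with compound up to 2.5 μM for 24 h. Renilla/firefly luciferase activity then measured.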

[7] = system: HeLa; assay: Binding affinity to ADAM10 5'-UTR RNA QGRS (unknown origin) transfected in human HeLa cells assessed as increase in ADAM10 translation efficiency at 2.5 uM after 24 hrs by Renilla/firefly dual luciferase reporter assay; type: cell-based; in short: as §2
[8] = system: HEK-APP; assay: Binding affinity to ADAM10 A10-RNA QGRS (unknown origin) transfected in HEK-APP cells assessed as increase in sAPPalpha level at 1.5 uM after 48 hrs by Western blotting method; type: cell-based; in short: as §1
[9] = Binding affinity to ADAM10 A10-RNA QGRS (unknown origin) assessed as increase in RNA-ligand complexes at 0.5 to 10 fold excess compound level by native gel electrophoresis method
In short: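 A10-RNA-Wt labeled with Cy3/Cy5 folded in 100 mM KCl, 10 mM Tris-HCl, 0.1 mM EDTA (pH 7.5): 95 °C for 5 min, then cooled to room temperature over 90 min. RNA (2 μM) incubated 5 min at room temperature in the dark with 0, 0.5, 1, 5 or 10-fold excess compound. Run on native 16% polyacrylamide gel at 4 °C.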

[10] = Toxicity against APP expressing HEK cells assessed as reduction in cell viability after 48 hrs by MTT assay; type: cell-based, HEK293; conditions: human
[11] = system: HEK293; assay: Reduction in Abeta40 protein production in APP expressing HEK cells at 1 uM after 48 hrs by ELISA method; type: functional, Homo sapiens; design: scale not given: the % may be the effect or the level left; in short: as §3
[12] = system: HeLa; assay: Binding affinity to ADAM10 5'-UTR RNA QGRS (unknown origin) transfected in human HeLa cells assessed as increase in ADAM10 translation efficiency at 0.5 uM after 24 hrs by Renilla/firefly dual luciferase reporter assay; type: cell-based; in short: as §2
[13] = system: HEK-APP; assay: Binding affinity to ADAM10 A10-RNA QGRS (unknown origin) transfected in HEK-APP cells assessed as increase in ADAM10 protein expression at 1.5 uM after 48 hrs by Western blotting method; type: cell-based; in short: as §1
[14] = system: HeLa; assay: Binding affinity to ADAM10 A10-RNA QGRS (unknown origin) transfected in human HeLa cells assessed as increase in ADAM10 translation efficiency at 0.5 uM after 24 hrs by Renilla/firefly dual luciferase reporter assay; type: cell-based
In short: (§5)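 HeLa cells transfected with 0.8 μg A10-Wt, A10-Mut or A10-Del plasmid (G-quadruplex motif upstream of Renilla in psiCHECK-2). Screening: 24 h at a single 2 μM concentration. Follow-up: plasmid for 12 h, then 0, 0.5, 1 or 2.5 μM for 24 h. Renilla normalized to firefly, relative to untreated control; mean ± SD of three independent measurements.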

[15] = Binding affinity to 5'-end biotinylated ADAM10 A10-RNA QGRS (unknown origin) by surface plasmon resonance assay method
In short: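 SPR with 5′-biotinylated A10-RNA-Wt or A10-RNA-Mut immobilized on a neutravidin chip in running buffer (50 mM Tris-HCl pH 7.5, 100 mM KCl). Ligand serial dilutions in running buffer injected at 20 μL/min for association, then dissociation. Chip regenerated with 50 mM NaOH between runs.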

[16] = system: HEK-APP; assay: Binding affinity to ADAM10 A10-RNA QGRS (unknown origin) transfected in HEK-APP cells assessed as increase in ADAM10 protein expression at 1 uM after 48 hrs by Western blotting method; type: cell-based; in short: as §1
[17] = Selectivity index, ratio of affinity to N-Ras RNA QGRS (unknown origin) to ADAM10 A10-Wt RNA QGRS (unknown origin) by Renilla/firefly dual luciferase reporter assay
[18] = system: HeLa; assay: Binding affinity to ADAM10 A10-RNA QGRS (unknown origin) transfected in human HeLa cells assessed as increase in ADAM10 translation efficiency at 2 uM after 24 hrs by Renilla/firefly dual luciferase reporter assay; type: cell-based; in short: as §5
[19] = system: HeLa; assay: Binding affinity to Bcl-2 RNA QGRS (unknown origin) transfected in human HeLa cells assessed as increase in ADAM10 translation efficiency at 2.5 uM after 24 hrs by Renilla/firefly dual luciferase reporter assay; type: cell-based; in short: as §4
[20] = system: HEK-APP; assay: Binding affinity to ADAM10 A10-RNA QGRS (unknown origin) transfected in HEK-APP cells assessed as change in ADAM10 mRNA expression at 0.5 to 1.5 uM after 48 hrs by RT-PCR method; type: cell-based
In short: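 HEK-APP cells cultured 48 h with 0, 0.5, 0.75, 1 or 1.5 μM compound. Total RNA isolated and ADAM10 mRNA measured by RT-PCR, normalized to β-actin.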

[21] = system: HEK293; assay: Reduction in Abeta40 protein production in APP expressing HEK cells at 0.5 to 1.5 uM after 48 hrs by ELISA method; type: functional, cell-based; conditions: Homo sapiens; in short: as §3

In the case of `CCn1c2ccccc2c2cc(/C=C/c3cc(N4CCN(C)CC4)c4ccccc4[n+]3C)ccc21.[I-]`, the Activity [1] is reported as “inactive”, the Drug uptake [2] is reported as “Active” and the Selectivity Index [3] is reported as 3. The Activity [4] was “inactive”, the Activity [5] was 40.8% and the Activity [6] was “inactive”. For the same molecule, the Activity [7] was 44.8%, the fold change (FC) [8] was 3.3 and the Activity [9] was “Active”. It also gave an IC50 at 48 h [10] of 10.7 µM, an Activity [11] of 20.7% and an Activity [12] of 9.7%. The Activity [13] was 92.9%, the Activity [14] was 14.1% and the Kd [15] was 6.1 µM. It also gave an Activity [16] of 76.8%, a Selectivity Index [17] of 3 and an Activity [18] of 138%. The Activity [19] was 20%, the Activity [20] was “inactive” and the Activity [21] was “Dose-dependent effect”.
